Laboratory results: ChEMBL document CHEMBL1144689, “Antileukemic activity of genistein, a major isoflavone present in soy products” (J Nat Prod, 2008)

Key:
MOLT-3 [1] = assay: Growth inhibition of human MOLT3 cells after 48 hrs; type: functional
Summary of the method: (§1)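 Human leukemic cells (RPMI-1640, 10% heat-inactivated FBS), log phase, seeded at 2 × 10^4 cells/mL. Exposed to 1, 2, 5, 10 or 20 µM (DMSO stock). Cell number counted with a Coulter particle counter at 48 h. Growth inhibition as % of untreated control. IG50 is the concentration giving 50% inhibition. Triplicate, three repeats, mean ± SEM.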

HL-60 [2] = assay: Growth inhibition of human HL60 cells after 48 hrs; type: functional; summary of the method: as §1
Raji [3] = assay: Growth inhibition of human Raji cells after 48 hrs; type: functional; summary of the method: as §1
[4] = Growth inhibition of human KG1a cells after 48 hrs; type: functional, KG-1a; summary of the method: as §1
MOLT-3 [5] = assay: Antileukemic activity against human MOLT3 cells at 1 uM after 24 hrs by clonogenic assay; type: functional
Summary of the method: (§2)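 Log-phase cells at 2 × 10^4 cells/mL in RPMI-1640 with 10% heat-inactivated FBS, 37 °C, 5% CO2. Drug (DMSO stock) at 1, 2, 5, 10 or 20 µM for 24 h, removed by centrifugation. 100 cells plated in 0.45% soft agar with 20% serum. Colonies >50 cells counted after 15 days. Loss of clonogenicity as % of untreated control. Triplicate, three repeats, mean ± SEM.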

HL-60 [6] = assay: Antileukemic activity against human HL60 cells at >2 uM after 24 hrs by clonogenic assay; type: functional; summary of the method: as §2
Raji [7] = assay: Antileukemic activity against human Raji cells at >2 uM after 24 hrs by clonogenic assay; type: functional; summary of the method: as §2
MOLT-3 [8] = assay: Antileukemic activity against human MOLT3 cells after 24 hrs by clonogenic assay; type: functional; conditions: MOLT-3, 24 h, read-out: LC50 (the source's name)
Summary of the method: (§3)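 Log-phase cells seeded at 2 × 10^4 cells/mL in RPMI-1640 with 10% heat-inactivated FBS at 37 °C, 5% CO2, then exposed 24 h to 1–20 µM (DMSO stock). Drug washed out by centrifugation. 100 cells plated in 0.45% soft agar with 20% serum for 15 days, and colonies (>50 cells) counted. Loss of clonogenicity is relative to untreated control. Triplicates, repeated three times, mean ± SEM. LC50 read from the dose curve.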

HL-60 [9] = assay: Antileukemic activity against human HL60 cells after 24 hrs by clonogenic assay; type: functional; conditions: HL-60, 24 h, read-out: LC50 (the source's name); summary of the method: as §3
Raji [10] = assay: Antileukemic activity against human Raji cells after 24 hrs by clonogenic assay; type: functional; conditions: read-out: LC50 (the source's name); summary of the method: as §3
L1210 [11] = assay: Growth inhibition of mouse L1210 cells at 1 uM after 12 hrs; type: functional; conditions: L1210, 12 h, read-out: GI
Summary of the method: (§4)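 For L1210 (RPMI-1640, 5% heat-inactivated FCS, 6 µM 2-mercaptoethanol), log-phase cultures at 2 × 10^4 cells/mL were given 1–20 µM for 12, 24 or 48 h. Coulter particle counter counts were expressed as % growth inhibition versus untreated control. IG50 was taken at 24 h. Triplicate, three repeats, mean ± SEM.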

L1210 [12] = assay: Growth inhibition of mouse L1210 cells at 1 uM after 24 hrs; type: functional; conditions: L1210, 24 h, read-out: GI; summary of the method: as §4
L1210 [13] = assay: Growth inhibition of mouse L1210 cells at 1 uM after 48 hrs; type: functional; conditions: L1210, 48 h, read-out: GI; summary of the method: as §4
L1210 [14] = assay: Growth inhibition of mouse L1210 cells at 2 uM after 12 hrs; type: functional; conditions: L1210, 12 h, read-out: GI; summary of the method: as §4
L1210 [15] = assay: Growth inhibition of mouse L1210 cells at 2 uM after 24 hrs; type: functional; conditions: L1210, 24 h, read-out: GI; summary of the method: as §4
L1210 [16] = assay: Growth inhibition of mouse L1210 cells at 2 uM after 48 hrs; type: functional; conditions: L1210, 48 h, read-out: GI; summary of the method: as §4
L1210 [17] = assay: Growth inhibition of mouse L1210 cells at 5 uM after 12 hrs; type: functional; conditions: L1210, 12 h, read-out: GI; summary of the method: as §4
L1210 [18] = assay: Growth inhibition of mouse L1210 cells at 5 uM after 24 hrs; type: functional; conditions: L1210, 24 h, read-out: GI; summary of the method: as §4
L1210 [19] = assay: Growth inhibition of mouse L1210 cells at 5 uM after 48 hrs; type: functional; conditions: L1210, 48 h, read-out: GI; summary of the method: as §4
L1210 [20] = assay: Growth inhibition of mouse L1210 cells at 10 uM after 12 hrs; type: functional; conditions: L1210, 12 h, read-out: GI; summary of the method: as §4
L1210 [21] = assay: Growth inhibition of mouse L1210 cells at 10 uM after 24 hrs; type: functional; conditions: L1210, 24 h, read-out: GI; summary of the method: as §4
L1210 [22] = assay: Growth inhibition of mouse L1210 cells at 10 uM after 48 hrs; type: functional; conditions: L1210, 48 h, read-out: GI; summary of the method: as §4
L1210 [23] = assay: Growth inhibition of mouse L1210 cells at 20 uM after 12 hrs; type: functional; conditions: L1210, 12 h, read-out: GI; summary of the method: as §4
L1210 [24] = assay: Antileukemic activity against mouse L1210 cells at 1 uM after 12 hrs by clonogenic assay; type: functional
Summary of the method: (§5)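 Murine L1210 cells cultured in RPMI-1640 with 5% heat-inactivated FCS and 6 µM 2-mercaptoethanol. Log-phase cells at 2 × 10^4 cells/mL exposed to 1–20 µM for 12, 24 or 48 h, then drug removed by centrifugation. 100 cells plated in 0.45% soft agar with 10% serum. Colonies >50 cells counted at day 7. Result as % relative to untreated control. Triplicate, three repeats, mean ± SEM.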

L1210 [25] = assay: Antileukemic activity against mouse L1210 cells at 1 uM after 48 hrs by clonogenic assay; type: functional; summary of the method: as §5
L1210 [26] = assay: Antileukemic activity against mouse L1210 cells at 2 uM after 12 hrs by clonogenic assay; type: functional; summary of the method: as §5

In the case of `O=c1c(-c2ccc(O)cc2)coc2cc(O)cc(O)c12` [GENISTEIN], the IG50 (MOLT-3 [1]) is reported as 12.7 µM, the IG50 (HL-60 [2]) is reported as 18.2 µM and the IG50 (Raji [3]) is reported as 18.6 µM. It also gave an IG50 [4] of 23 µM, an Activity (MOLT-3 [5]) of over 10% and an Activity (HL-60 [6]) of over 10%. The Activity (Raji [7]) was over 10%, the CC50 (MOLT-3 [8]) was 7.5 µM and the CC50 (HL-60 [9]) was 6.3 µM. The CC50 (Raji [10]) was 13.7 µM, the inhibition of growth at 1 µM (L1210 [11]) was 3.2% and the inhibition of growth at 1 µM (L1210 [12]) was 4.1%. For the same compound, the inhibition of growth at 1 µM (L1210 [13]) was 13.2%, the inhibition of growth at 2 µM (L1210 [14]) was 6.2% and the inhibition of growth at 2 µM (L1210 [15]) was 11.4%. The inhibition of growth at 2 µM (L1210 [16]) was 21.9%, the inhibition of growth at 5 µM (L1210 [17]) was 15.1% and the inhibition of growth at 5 µM (L1210 [18]) was 28.5%. It also gave an inhibition of growth at 5 µM (L1210 [19]) of 55.9%, an inhibition of growth at 10 µM (L1210 [20]) of 23.8% and an inhibition of growth at 10 µM (L1210 [21]) of 42.8%. The inhibition of growth at 10 µM (L1210 [22]) was 79.2%, the inhibition of growth at 20 µM (L1210 [23]) was 54.2% and the Activity (L1210 [24]) was 11%. The Activity (L1210 [25]) was 11.9% and the Activity (L1210 [26]) was 14%.
